# Test results taken from ChEMBL document CHEMBL2321703, “Identification of novel D-amino acid oxidase inhibitors by in silico screening and their functional characterization in vitro” (J Med Chem, 2013).
# The source made the active and inactive calls. The calls are words filed in the database; no cut-off is given here.
# Experiments:
# D-amino-acid oxidase [1] = target: T1, D-amino-acid oxidase (Homo sapiens, UniProt P14920); experiment: Inhibition of human recombinant N-terminal His-tagged DAO expressed in Escherichia coli BL21(DE3) using D-serine as substrate by colorimetric assay
# Serine racemase = target: T2, Serine racemase (Homo sapiens, UniProt Q9GZT4); experiment: (§1) Inhibition of human recombinant N-terminal His-tagged serine racemase expressed in Escherichia coli BL21(DE3) using L-serine as substrate after 10 mins by fluorescence assay
# T2 sequence (Q9GZT4 whole entry): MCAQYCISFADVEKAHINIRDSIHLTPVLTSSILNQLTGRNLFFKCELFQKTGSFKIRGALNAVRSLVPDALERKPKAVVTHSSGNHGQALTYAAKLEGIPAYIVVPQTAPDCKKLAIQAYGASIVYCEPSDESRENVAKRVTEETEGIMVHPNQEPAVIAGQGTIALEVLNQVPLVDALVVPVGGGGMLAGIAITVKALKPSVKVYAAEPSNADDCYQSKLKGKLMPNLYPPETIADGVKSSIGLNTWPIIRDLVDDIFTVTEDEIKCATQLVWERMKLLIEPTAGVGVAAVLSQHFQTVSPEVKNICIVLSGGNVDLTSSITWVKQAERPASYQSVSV
# Summary of the method: (§2)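 Purified enzyme (30 μg) in 40 mM Tris-HCl pH 8.0, 60 μM pyridoxal phosphate, 1 mM MgCl2, ATP, 1 mM dithiothreitol, 10 mM L-Ser, with compound; 37 °C, 10 min; methanol stop. D-Ser quantified by OPA/Boc-L-cysteine derivatization and reversed-phase HPLC fluorescence (ex 344, em 443 nm).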
# [2] = target: T3, Serine racemase (Homo sapiens) (UniProt Q9GZT4); experiment: as §1; summary of the method: as §2
# T3 sequence (whole entry): T2 sequence (Q9GZT4 whole entry)
# [3] = target: T4, D-aspartate oxidase (Homo sapiens) (UniProt Q99489); experiment: (§3) Inhibition of human recombinant N-terminal His-tagged DDO expressed in Escherichia coli BL21(DE3) using D-aspartate as substrate by colorimetric assay
# T4 sequence (whole entry): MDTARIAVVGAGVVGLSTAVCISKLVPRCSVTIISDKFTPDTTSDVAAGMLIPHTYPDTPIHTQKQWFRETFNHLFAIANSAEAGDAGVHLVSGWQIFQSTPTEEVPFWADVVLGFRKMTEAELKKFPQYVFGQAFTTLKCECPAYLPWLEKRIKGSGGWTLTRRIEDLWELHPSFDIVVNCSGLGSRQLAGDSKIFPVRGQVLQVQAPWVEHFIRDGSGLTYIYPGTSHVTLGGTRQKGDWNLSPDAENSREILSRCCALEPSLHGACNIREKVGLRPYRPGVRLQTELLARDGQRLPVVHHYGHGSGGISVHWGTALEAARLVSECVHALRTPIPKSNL
# Summary of the method: (§4)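 Purified enzyme (0.23–4.2 μg) with 10 mM D-Asp in air-saturated 40 mM sodium pyrophosphate pH 8.3, 23 U catalase, 60 μM FAD; 37 °C, 10 min; trichloroacetic acid stop; 2-oxo acid measured as 2,4-dinitrophenylhydrazone at A445.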
# D-aspartate oxidase = target: T5, D-aspartate oxidase (Homo sapiens, UniProt Q99489); experiment: as §3; summary of the method: as §4
# T5 sequence (Q99489 whole entry): T4 sequence (whole entry)
# D-amino-acid oxidase [4] = target: T1, D-amino-acid oxidase; experiment: Inhibition of human recombinant N-terminal His-tagged DAO expressed in Escherichia coli BL21(DE3) using D-alanine as substrate by colorimetric assay
# D-amino-acid oxidase [5] = target: T1, D-amino-acid oxidase; experiment: Binding affinity to human recombinant N-terminal His-tagged DAO expressed in Escherichia coli BL21(DE3) at 40 uM after 2 to 30 mins by absorption spectra analysis; conditions: 200 uM, in the assay text read “at 200 uM” for “at 40 uM”
# Summary of the method: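 Purified enzyme at 1.7 μg/μL in 10 mM sodium pyrophosphate pH 8.3 with 2 mM EDTA, 5 mM 2-mercaptoethanol, 10% (v/v) glycerol; wavelength scans at 25 °C before and after compound addition (final 40 μM or 200 μM depending on compound), recorded at indicated times; binding inferred from perturbation of the absorption spectrum.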
# Target sequence in this assay (P14920 whole entry, looked up): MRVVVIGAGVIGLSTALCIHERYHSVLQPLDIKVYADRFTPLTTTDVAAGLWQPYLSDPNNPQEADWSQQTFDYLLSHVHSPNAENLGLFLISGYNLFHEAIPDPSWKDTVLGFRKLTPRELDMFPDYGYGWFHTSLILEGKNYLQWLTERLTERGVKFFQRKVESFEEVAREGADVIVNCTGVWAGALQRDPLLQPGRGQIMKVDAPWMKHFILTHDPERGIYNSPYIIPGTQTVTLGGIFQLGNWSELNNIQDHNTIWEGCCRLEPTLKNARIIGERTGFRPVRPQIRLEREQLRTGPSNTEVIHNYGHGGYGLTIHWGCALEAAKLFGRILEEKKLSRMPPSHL
SMILES,IC50 (D-amino-acid oxidase [1]),IC50 (Serine racemase),inhibition [2],inhibition [3],IC50 (D-aspartate oxidase),IC50 (D-amino-acid oxidase [4]),inhibition (D-amino-acid oxidase [4]),inhibition (D-amino-acid oxidase [1]),Activity (D-amino-acid oxidase [5])
Oc1nc(-c2ccccc2)no1,> 5000 µM,–,–,–,–,–,–,–,–
O=C(O)c1ccc[n+]([O-])c1 [OXINIACIC ACID],> 2500 µM,–,–,–,–,–,–,–,–
O=C(O)C1=CN2CCN=C2C=C1,> 1000 µM,–,–,–,–,–,–,–,–
Nc1ccc(-c2nnc(O)o2)cc1,> 10000 µM,–,–,–,–,–,–,–,–
Nc1cncc(C(=O)O)c1,> 2500 µM,–,–,–,–,–,–,–,–
CNCC(=O)c1ccc(O)c(O)c1 [ADRENALONE],> 1000 µM,–,–,–,–,–,–,–,–
O=C(O)c1cc2c(s1)CCCC2,900 µM,5010 µM,Dose-dependent effect,Dose-dependent effect,> 10000 µM,1450 µM,Dose-dependent effect,–,–
CCCc1cc(C(=O)O)sc1C,1830 µM,5160 µM,Dose-dependent effect,Dose-dependent effect,> 10000 µM,3720 µM,Dose-dependent effect,–,–
O=C(O)c1cc2c([nH]1)CCCC2,> 100 µM,–,–,–,–,–,–,–,–
NC[C@H](O)c1ccc(O)c(O)c1 [NOREPINEPHRINE],> 10000 µM,–,–,–,–,–,–,–,–
O=c1[nH]nc(-c2ccccc2)o1,253 µM,> 10000 µM,Dose-dependent effect,Dose-dependent effect,> 10000 µM,365 µM,Dose-dependent effect,–,–
Cc1ccccc1-c1nnc(O)o1,199 µM,> 5000 µM,Dose-dependent effect,Dose-dependent effect,> 5000 µM,298 µM,Dose-dependent effect,Dose-dependent effect,–
C/C=C/C(=O)O [CROTONIC ACID],357 µM,> 10000 µM,–,–,> 10000 µM,598 µM,–,Dose-dependent effect,–
CCc1cc(C(=O)O)sc1C,666 µM,5720 µM,Dose-dependent effect,Dose-dependent effect,> 10000 µM,1100 µM,Dose-dependent effect,–,–
O=C(O)C(O)C(O)C(=O)O (stereo not drawn),> 10000 µM,2820 µM,–,–,3920 µM,–,–,–,–
O=C(O)CC(=O)O [MALONIC ACID],> 10000 µM,24.9 µM,Dose-dependent effect,Dose-dependent effect,1350 µM,–,–,–,inactive
Oc1cc(-c2ccccc2)no1,> 500 µM,–,–,–,–,–,–,–,–
O=C(O)c1ccc2cccnc2n1,> 10000 µM,–,–,–,–,–,–,–,–
O=C(O)[C@@H](O)[C@@H](O)C(=O)O,–,–,Dose-dependent effect,Dose-dependent effect,–,–,–,–,–
O=C(O)c1cn2ccccc2n1,> 2500 µM,–,–,–,–,–,–,–,–
